Assay results as given in ChEMBL document CHEMBL3120089, “Indoloditerpenes from a marine-derived fungal strain of Dichotomomyces cejpii with antagonistic activity at GPR18 and cannabinoid receptors” (J Nat Prod, 2014).
pIC50, pKi: −log10 of the molar value. The source made the active and inactive calls. The calls are words filed in the database; no cut-off is given here.

Columns and labels:
Cannabinoid receptor 2 [1] = target: T1, Cannabinoid receptor 2 (Homo sapiens, UniProt P34972); assay: Displacement of [3H]-CP55940 from human CB2 receptor expressed in CHO cells; assay type: cell-based
How it was run: (§1)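 Competition binding against agonist radioligand [3H]CP55,940 at CB1 or CB2 receptors. Compound stocks in DMSO, final DMSO 2.5%. Ki from concentration–inhibition curves; three independent experiments in duplicate.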

Cannabinoid receptor 2 [2] = target: T1, Cannabinoid receptor 2; assay: Antagonist activity at human CB2 receptor expressed in CHO cells assessed as inhibition of forskolin-induced cAMP accumulation incubated for 5 mins followed by forskolin challenge measured after 15 mins by liquid scintillation counting analysis in presence of [3H]cAMP; assay type: functional, cell-based
How it was run: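 CHO cells stably expressing human CB2; adenylate cyclase inhibition measured as intracellular cAMP, quantified by a cAMP competition binding assay; three independent experiments in duplicate.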

L6 = assay: Cytotoxicity against rat L6 cells assessed as growth inhibition after 70 hrs by Alamar Blue assay; assay type: cell-based; conditions: L6, 70 h
[3] = target: T2, G-protein coupled receptor 55 (Homo sapiens, UniProt Q9Y2T6); assay: Antagonist activity at human GPR55 expressed in CHO cells assessed as inhibition of LPI-mediated beta-arrestin recruitment after 90 mins by beta-galactosidase reporter gene assay; assay type: cell-based
How it was run: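 CHO cells stably expressing GPR55; PathHunter β-galactosidase complementation. 20,000 cells/well seeded in Opti-MEM with 2% FCS and selection antibiotics, 24 h at 37 °C. Compounds added in PBS with 10% DMSO and 0.1% BSA, 90 min at 37 °C, against a constant 1 μM LPI. Galacton-Star/Emerald-II lysis reagent for 60 min at rt, then luminescence read. IC50 from three independent experiments in duplicate.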

Cannabinoid receptor 1 = Cannabinoid receptor 1 (Homo sapiens, UniProt P21554); assay: Displacement of [3H]-CP55940 from human CB1 receptor expressed in CHO cells; assay type: cell-based; conditions: for inhibition: concentration not given here; how it was run: as §1
[4] = target: T3, N-arachidonyl glycine receptor (Homo sapiens, UniProt Q14330); assay: Antagonist activity at human GPR18 expressed in CHO cells assessed as inhibition of […] uM THC-mediated beta-arrestin recruitment after 90 mins by beta-galactosidase reporter gene assay; assay type: cell-based
T3 sequence (Q14330 whole entry): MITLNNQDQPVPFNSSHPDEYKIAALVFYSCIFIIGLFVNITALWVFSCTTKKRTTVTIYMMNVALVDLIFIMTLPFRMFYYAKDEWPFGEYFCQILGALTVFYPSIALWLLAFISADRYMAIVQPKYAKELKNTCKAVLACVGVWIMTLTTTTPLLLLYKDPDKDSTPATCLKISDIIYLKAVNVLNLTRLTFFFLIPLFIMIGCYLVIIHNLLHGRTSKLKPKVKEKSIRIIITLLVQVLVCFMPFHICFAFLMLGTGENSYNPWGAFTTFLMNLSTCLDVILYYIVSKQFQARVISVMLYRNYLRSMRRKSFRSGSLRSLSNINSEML

[5] = target: T2, G-protein coupled receptor 55; assay: Antagonist activity at human GPR55 expressed in CHO cells assessed as inhibition of LPI-mediated beta-arrestin recruitment at 10 uM after 90 mins by beta-galactosidase reporter gene assay relative to control; assay type: cell-based
How it was run: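 PathHunter β-galactosidase β-arrestin assay in CHO cells stably expressing GPR55. Cells incubated 24 h at 37 °C before use. Screening at 10 μM compound against 1 μM LPI, 90 min at 37 °C. Chemiluminescent Galacton-Star detection for 60 min at rt. Result given as % inhibition; three independent experiments in duplicate.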

[6] = Solubility of the compound in water; assay type: physicochemical; conditions: buffer
[7] = target: T3, N-arachidonyl glycine receptor; assay: Inverse agonist activity at human GPR18 expressed in CHO cells assessed as inhibition of 7.5 uM THC-mediated beta-arrestin recruitment after 90 mins by beta-galactosidase reporter gene assay; assay type: cell-based

Sequence of Cannabinoid receptor 1 (P21554 whole entry): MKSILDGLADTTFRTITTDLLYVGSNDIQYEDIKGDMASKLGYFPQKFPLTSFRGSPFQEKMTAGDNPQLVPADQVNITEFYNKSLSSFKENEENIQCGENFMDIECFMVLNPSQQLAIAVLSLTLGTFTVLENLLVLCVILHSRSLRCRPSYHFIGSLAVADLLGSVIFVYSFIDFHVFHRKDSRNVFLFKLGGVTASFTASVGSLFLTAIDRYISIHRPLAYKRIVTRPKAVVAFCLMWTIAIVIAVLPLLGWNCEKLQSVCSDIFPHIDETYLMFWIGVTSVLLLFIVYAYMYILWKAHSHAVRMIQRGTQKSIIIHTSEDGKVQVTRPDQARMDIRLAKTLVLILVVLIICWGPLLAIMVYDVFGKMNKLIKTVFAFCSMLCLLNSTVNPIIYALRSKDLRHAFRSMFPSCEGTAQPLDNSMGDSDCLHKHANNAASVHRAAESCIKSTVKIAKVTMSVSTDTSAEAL
T2 sequence (Q9Y2T6 whole entry): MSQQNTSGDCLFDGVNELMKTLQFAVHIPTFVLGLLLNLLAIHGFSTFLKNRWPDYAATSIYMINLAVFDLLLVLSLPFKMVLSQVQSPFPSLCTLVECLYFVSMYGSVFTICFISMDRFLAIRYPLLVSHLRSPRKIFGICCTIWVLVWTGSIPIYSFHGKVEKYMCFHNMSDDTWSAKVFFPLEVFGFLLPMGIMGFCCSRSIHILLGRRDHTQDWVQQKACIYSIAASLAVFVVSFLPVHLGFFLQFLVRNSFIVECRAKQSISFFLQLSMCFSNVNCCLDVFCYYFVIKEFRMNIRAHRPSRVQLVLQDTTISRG
T1 sequence (P34972 whole entry): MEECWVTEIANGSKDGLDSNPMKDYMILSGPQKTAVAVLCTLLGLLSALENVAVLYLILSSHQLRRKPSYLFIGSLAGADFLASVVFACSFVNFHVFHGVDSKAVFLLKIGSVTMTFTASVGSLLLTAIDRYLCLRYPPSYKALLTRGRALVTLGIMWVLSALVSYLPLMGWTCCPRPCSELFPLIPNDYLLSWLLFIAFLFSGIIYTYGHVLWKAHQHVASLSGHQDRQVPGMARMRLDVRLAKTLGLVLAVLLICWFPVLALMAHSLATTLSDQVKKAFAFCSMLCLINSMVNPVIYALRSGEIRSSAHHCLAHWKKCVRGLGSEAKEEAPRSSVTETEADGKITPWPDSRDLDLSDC

For `CC(C)=CCC[C@]1(C)[C@@H](O[C@@H]2O[C@H](CO)[C@@H](O)[C@H](O)[C@@H]2O)CC[C@@]2(C)[C@H]1CC[C@H]1Cc3c([nH]c4ccccc34)[C@@]12C`, the pKi (Cannabinoid receptor 2 [1]) was 4.97, the inhibition (Cannabinoid receptor 2 [2]) was “Active” and the pIC50 (L6) was 4.24. For the same compound, the pIC50 [3] was under 5.00, the pKi (Cannabinoid receptor 1) was 4.97 and the inhibition (Cannabinoid receptor 1) was 30%. The pIC50 [4] was under 5.00, the inhibition [5] was 13% and the solubility [6] was “soluble”.

With `CC(C)=C[C@H]1C[C@]2(C)[C@H](CC[C@@]3(C)[C@H]2CC[C@H]2Cc4c([nH]c5ccccc45)[C@@]23C)O1` the pKi (Cannabinoid receptor 2 [1]) was 5.32, the pIC50 [7] was 5.00 and the pIC50 [3] was under 5.00. For the same compound, the pKi (Cannabinoid receptor 1) was 5.36 and the inhibition [5] was 0%.

In the case of `COC(C)(C)/C=C/C[C@]1(C)[C@@H](O)CC[C@@]2(C)[C@H]1CC[C@H]1Cc3c([nH]c4ccccc34)[C@@]12C`, the pKi (Cannabinoid receptor 2 [1]) was under 5.00, the inhibition (Cannabinoid receptor 2 [1]; concentration not given here) was 33% and the pIC50 [7] was 4.87. The pIC50 [3] was under 5.00, the pKi (Cannabinoid receptor 1) was under 5.00 and the inhibition (Cannabinoid receptor 1) was 39%. The inhibition [5] was 31%.

Compound `CC(C)=CCC[C@]1(C)[C@@H](O)CC[C@@]2(C)[C@H]1CC[C@H]1Cc3c([nH]c4ccccc34)[C@@]12C` [EMINDOLE SB] has a pKi (Cannabinoid receptor 2 [1]) of 5.65, a pIC50 [3] of under 5.00 and a pKi (Cannabinoid receptor 1) of 5.15. The pIC50 [4] was under 5.00 and the inhibition [5] was 12%.
